Source: PMC10868446 (Pharmaceutical Biology, 2024)

Legend:
[1] = rats; after administration of Semen Cassiae extract; ref Yang et al. [2015]; cited from earlier work
[2] = after rhubarb extract administration; ref Ding et al. [2003]; Xun et al. [2019]; cited from earlier work
CYP2C9 = CYP2C9 (Homo sapiens, UniProt P11712); experiment: Time-dependent inhibition of CYP2C9 in HLMs; type: in vitro ADME; settings: HLMs pre-incubated with physcion 30 min; incubation 5, 10, 15 and 30 min
Method in brief: (§1)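 Two-step format: microsomes were pre-incubated with the test compound for 30 min. A 20 μL aliquot was transferred to a second tube with substrate near Km and started with the NADPH-generating system. Incubations ran 5, 10, 15 and 30 min, were stopped with acetonitrile and centrifuged, and residual activity was measured by HPLC. Triplicate.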

CYP2D6 = CYP2D6 (Homo sapiens, UniProt P10635); experiment: Time-dependent inhibition of CYP2D6 in HLMs; type: in vitro ADME; settings: HLMs pre-incubated with physcion 30 min; incubation 5, 10, 15 and 30 min
Method in brief: as §1

[3] = system: CYP450 isoforms (1A2, 2A6, 2C8, 2C9, 2C19, 2D6, 2E1, 3A4); experiment: Cocktail assay of CYP450 isoform activity in pooled human liver microsomes; type: in vitro ADME; settings: pooled HLMs, 100 μM physcion
Method in brief: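 Single-concentration screen in pooled human liver microsomes with the test compound at 100 μM, a blank negative control and typical isoform inhibitors as positive controls. Incubation was in 100 mM potassium phosphate, pH 7.4, with an NADPH-generating system after 3 min pre-incubation. Reactions were stopped with acetonitrile (trichloroacetic acid for CYP2A6), and probe metabolites were quantified by HPLC. Triplicate; one-way ANOVA against the negative control.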

CYP3A4 = CYP3A4 (Homo sapiens, UniProt P08684); experiment: Time-dependent inhibition of CYP3A4 in HLMs; type: in vitro ADME
CYP3A4, sequence (P08684 whole entry): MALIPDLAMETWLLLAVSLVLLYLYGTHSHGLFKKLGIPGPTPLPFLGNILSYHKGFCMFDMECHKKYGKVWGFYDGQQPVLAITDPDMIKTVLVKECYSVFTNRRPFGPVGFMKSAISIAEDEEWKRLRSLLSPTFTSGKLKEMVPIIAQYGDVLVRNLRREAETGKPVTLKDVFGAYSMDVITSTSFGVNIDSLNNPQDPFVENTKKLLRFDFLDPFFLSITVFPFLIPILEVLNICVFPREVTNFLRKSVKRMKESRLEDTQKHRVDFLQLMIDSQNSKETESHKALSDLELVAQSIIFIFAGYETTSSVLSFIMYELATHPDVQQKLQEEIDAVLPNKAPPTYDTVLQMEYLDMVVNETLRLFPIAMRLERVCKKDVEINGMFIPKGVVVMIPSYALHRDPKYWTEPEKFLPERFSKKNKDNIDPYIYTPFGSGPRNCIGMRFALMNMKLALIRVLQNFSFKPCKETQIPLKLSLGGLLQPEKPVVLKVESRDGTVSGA

CYP2D6, sequence (P10635 whole entry): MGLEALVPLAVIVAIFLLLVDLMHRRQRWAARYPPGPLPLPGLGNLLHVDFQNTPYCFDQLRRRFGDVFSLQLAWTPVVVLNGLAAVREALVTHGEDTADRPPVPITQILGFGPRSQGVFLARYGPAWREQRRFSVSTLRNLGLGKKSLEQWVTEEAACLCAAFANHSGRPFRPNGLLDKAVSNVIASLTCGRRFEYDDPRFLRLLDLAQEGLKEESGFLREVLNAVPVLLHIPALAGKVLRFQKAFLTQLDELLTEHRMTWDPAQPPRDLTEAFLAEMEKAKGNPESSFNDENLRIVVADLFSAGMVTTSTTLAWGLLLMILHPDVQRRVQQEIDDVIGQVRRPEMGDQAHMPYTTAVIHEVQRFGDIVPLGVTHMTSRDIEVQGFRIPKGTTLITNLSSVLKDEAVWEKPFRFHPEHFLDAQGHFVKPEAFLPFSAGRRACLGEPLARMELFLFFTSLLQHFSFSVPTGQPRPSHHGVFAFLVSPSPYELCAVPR
CYP2C9, sequence (P11712 whole entry): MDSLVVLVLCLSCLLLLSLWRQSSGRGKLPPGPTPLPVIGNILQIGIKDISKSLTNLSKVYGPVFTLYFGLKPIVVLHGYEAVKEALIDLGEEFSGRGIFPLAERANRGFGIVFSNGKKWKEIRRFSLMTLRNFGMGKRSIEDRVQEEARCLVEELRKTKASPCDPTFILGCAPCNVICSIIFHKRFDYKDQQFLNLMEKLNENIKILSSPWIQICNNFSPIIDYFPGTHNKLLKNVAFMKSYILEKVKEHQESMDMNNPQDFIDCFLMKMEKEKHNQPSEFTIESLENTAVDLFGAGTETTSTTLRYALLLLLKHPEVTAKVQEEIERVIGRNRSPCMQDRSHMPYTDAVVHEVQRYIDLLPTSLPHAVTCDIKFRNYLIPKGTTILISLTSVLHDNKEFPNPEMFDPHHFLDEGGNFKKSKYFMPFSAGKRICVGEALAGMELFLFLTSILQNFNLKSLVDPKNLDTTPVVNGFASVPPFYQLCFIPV

Time dependence of CYP2C9 inhibition (CYP2C9): not influenced
Time dependence of CYP2D6 inhibition (CYP2D6): not influenced
Inhibitory effect relative to the positive inhibitors of CYP2C9, 2D6 and 3A4 [3]: weaker than the positive inhibitors
KI (time-dependent inhibition of CYP3A4) (CYP3A4; 0–50 μM physcion, substrate approx. 4-fold Km, 0–30 min): 3.10 µM⁻¹
Time dependence of CYP3A4 inhibition (CYP3A4; HLMs pre-incubated with physcion 30 min, incubation 5, 10, 15 and 30 min): time-dependent
SMILES: COc1cc(O)c2c(c1)C(=O)c1cc(C)cc(O)c1C2=O [physcion, Physcion]
Maximum plasma concentration [1]: 461.85 ± 266.77 ng/mL
Time of maximum plasma concentration [1]: 0.167 ± 0.002 h
Maximum concentration of physcion [2]: 0.032 µg/mL
Time at which the maximum concentration was reached [2]: 2 h
Effect on activity of the major CYP450 isoforms ([3]; compared with negative control): Only the activity of CYP2C9, 2D6 and 3A4 was inhibited
